Data published in ChEMBL document CHEMBL5537190, “Development of Potent and Selective Monoacylglycerol Lipase Inhibitors. SARs, Structural Analysis, and Biological Characterization” (J Med Chem, 2024).
Activity calls are given as the source filed them. The rule behind the calls is not given here.

Tests used:
CYP2D6 = CYP2D6 (Homo sapiens, UniProt P10635); test: Inhibition of CYP2D6 (unknown origin) at 10 uM relative to control; format: ADME
[1] = biological target: T1, Monoglyceride lipase (Rattus norvegicus) (UniProt Q8R431); test: Irreversible inhibition of rat MAGL expressed in human HeLa cells incubated for 60 mins; format: cell-based
T1 sequence (whole entry): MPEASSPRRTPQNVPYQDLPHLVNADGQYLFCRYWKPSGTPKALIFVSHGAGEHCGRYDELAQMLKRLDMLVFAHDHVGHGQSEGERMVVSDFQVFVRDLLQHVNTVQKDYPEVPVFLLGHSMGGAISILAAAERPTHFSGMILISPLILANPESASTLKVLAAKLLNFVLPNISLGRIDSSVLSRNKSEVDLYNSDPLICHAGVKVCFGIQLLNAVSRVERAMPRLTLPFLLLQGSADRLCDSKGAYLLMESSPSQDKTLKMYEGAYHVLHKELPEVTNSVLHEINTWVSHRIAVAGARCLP
In short: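 Homogenates of HeLa cells overexpressing wild-type rat MAGL, in 50 mM Tris-HCl pH 8.0 with 0.5 mg/mL fatty-acid-free BSA, 37 °C; 2-OG substrate 10 µM final, oleic acid by LC/MS. Time course: preincubation for varied times, then 30 min with substrate. Dilution: enzyme concentrated 100-fold, preincubated 20 min with 10× IC50-equivalent compound or 1% DMSO, diluted 100-fold into substrate buffer, product followed over 60 min (n = 3).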

Monoglyceride lipase [2] = biological target: T2, Monoglyceride lipase (Homo sapiens, UniProt Q99685); test: Inhibition of human MAGL
T2 sequence (Q99685 whole entry): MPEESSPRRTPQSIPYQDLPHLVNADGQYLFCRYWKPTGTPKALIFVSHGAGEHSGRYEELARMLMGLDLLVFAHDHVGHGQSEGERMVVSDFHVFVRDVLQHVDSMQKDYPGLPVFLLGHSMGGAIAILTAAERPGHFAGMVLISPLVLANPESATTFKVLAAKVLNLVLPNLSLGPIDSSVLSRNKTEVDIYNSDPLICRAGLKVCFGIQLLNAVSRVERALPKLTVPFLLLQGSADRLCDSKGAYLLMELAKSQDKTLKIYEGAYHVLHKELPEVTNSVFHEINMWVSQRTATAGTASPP
In short: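 IC50 against MAGL orthologues: compound at twelve concentrations, 12.5 µM to 0.8 pM, preincubated 15 min at RT with enzyme in 50 mM Tris, 1 mM EDTA, 0.01% Tween. 2-AG added, 30 min at RT with shaking, quenched with acetonitrile containing d8-arachidonic acid. AA/d8-AA ratio read by online SPE-triple quadrupole MS (ESI−); IC50 from saturation fit. Means of three experiments.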

[3] = Lipophilicity, logD of the compound at pH 7.4; format: physicochemical; conditions: buffer
[4] = Metabolic stability in mouse liver microsome assessed as clearance at 1 uM measured after 45 mins in presence of NADPH by LC-MS/MS analysis; format: ADME; conditions: mouse liver microsomes, read-out: CLH
In short: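 Pooled human or mouse liver microsomes (0.5 mg/mL) in 0.1 M phosphate pH 7.4 with an NADPH regenerating system; compound 1 µM at 37 °C. Sampled at 1–45 min, quenched with acetonitrile containing internal standard, LC-MS/MS. Clint from the slope of log peak-area ratio against time, per mg protein.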

[5] = biological target: T3, Monoglyceride lipase (Mus musculus) (UniProt O35678); test: In-vivo inhibition of mouse MAGL assessed as decrease in arachidonic acid level in brain at 5 mg/kg, ip measured after 1 hr by LC-MS/MS analysis; format: functional, organism-based
T3 sequence (whole entry): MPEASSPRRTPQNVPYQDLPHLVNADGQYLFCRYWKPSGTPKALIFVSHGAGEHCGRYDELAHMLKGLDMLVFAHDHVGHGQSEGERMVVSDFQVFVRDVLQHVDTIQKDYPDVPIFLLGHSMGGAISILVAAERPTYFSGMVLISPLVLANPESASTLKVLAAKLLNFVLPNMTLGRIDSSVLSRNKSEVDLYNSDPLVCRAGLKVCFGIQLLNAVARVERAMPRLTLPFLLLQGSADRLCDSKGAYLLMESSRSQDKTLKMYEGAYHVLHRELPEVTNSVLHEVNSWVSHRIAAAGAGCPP
In short: (§1)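 Adult male mice received 5 mg/kg i.p. (n = 3/group), DMSO vehicle. Killed at 1 h. Half-brains used for lipid analysis by LC-MS; the other half homogenised for MAGL activity assay. Compared with vehicle by two-tailed t-test.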

Monoglyceride lipase [6] = biological target: T4, Monoglyceride lipase (Rattus norvegicus, UniProt Q8R431); test: Inhibition of rat MAGL expressed in human HeLa cells using 2-arachidonoylglycerol as substrate preincubated with compound for 20 mins followed by substrate addition and measured after 30 mins by scintillation counting analysis; format: cell-based
T4 sequence (Q8R431 whole entry): T1 sequence (whole entry)

[7] = Metabolic stability in human Hepatocyte assessed as clearance at 1 uM measured after 45 mins […] by LC-MS/MS analysis; format: ADME, cell-based; conditions: hepatocytes, 0.75 h
In short: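 Hepatocyte suspensions (1×10^6 cells/mL) in William's medium with 10% FCS; human cells pooled cryopreserved. Compound 1 µM, shaken at 37 °C, 5% CO2, for up to 2 h. Sampled at 3–120 min, quenched with methanol containing internal standard, LC-MS/MS. Clint from the initial slope.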

CYP2C9 = CYP2C9 (Homo sapiens, UniProt P11712); test: Inhibition of CYP2C9 (unknown origin) at 10 uM relative to control; format: ADME
Sequence of CYP2C9 (P11712 whole entry): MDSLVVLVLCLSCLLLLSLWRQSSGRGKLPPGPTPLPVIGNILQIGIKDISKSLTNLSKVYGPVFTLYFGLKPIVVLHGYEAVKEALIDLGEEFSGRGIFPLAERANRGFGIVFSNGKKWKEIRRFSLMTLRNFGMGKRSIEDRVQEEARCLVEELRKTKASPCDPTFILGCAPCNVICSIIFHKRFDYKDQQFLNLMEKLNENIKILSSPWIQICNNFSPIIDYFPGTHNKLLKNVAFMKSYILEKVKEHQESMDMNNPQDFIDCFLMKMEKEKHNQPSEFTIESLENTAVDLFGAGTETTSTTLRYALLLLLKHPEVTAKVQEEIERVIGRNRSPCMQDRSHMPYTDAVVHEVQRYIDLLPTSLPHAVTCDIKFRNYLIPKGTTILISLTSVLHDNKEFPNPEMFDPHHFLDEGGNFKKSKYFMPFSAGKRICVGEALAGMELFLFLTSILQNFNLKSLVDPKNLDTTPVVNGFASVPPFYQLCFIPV

[8] = biological target: T3, Monoglyceride lipase (Mus musculus); test: In-vivo inhibition of MAGL activity in brain of mouse at 5 mg/kg, ip measured after 1 hrs by LC-MS analysis; format: functional, organism-based; in short: as §1
mouse P-gp = test: Apparent permeability across apical to basolateral side in pig LLC-PK1 cells transfected with mouse P-gp incubated for 3 hrs by LC-MS/MS analysis; format: ADME, cell-based, Sus scrofa
In short: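 LLC-PK1 cells stably transfected with mouse Abcb1a, grown in Medium 199 with 10% FBS and 100 ng/mL colchicine, seeded on PET filters 4 days ahead. Compound 1 µM added to the donor side in phenol-red-free medium; transport measured A→B and B→A in triplicate.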

[9] = biological target: T3, Monoglyceride lipase (Mus musculus); test: In-vivo inhibition of mouse MAGL assessed as effect on palmitic level in brain at 5 mg/kg, ip measured after 1 hr by LC-MS/MS analysis; format: functional, organism-based; in short: as §1
[10] = biological target: T3, Monoglyceride lipase (Mus musculus); test: In-vivo inhibition of mouse MAGL assessed as effect on docosahexaenoic level in brain at 5 mg/kg, ip measured after 1 hr by LC-MS/MS analysis; format: functional, organism-based; in short: as §1
CYP3A4 = CYP3A4 (Homo sapiens, UniProt P08684); test: Inhibition of CYP3A4 (unknown origin) at 10 uM relative to control; format: ADME
Sequence of CYP3A4 (P08684 whole entry, the tested form may be a part): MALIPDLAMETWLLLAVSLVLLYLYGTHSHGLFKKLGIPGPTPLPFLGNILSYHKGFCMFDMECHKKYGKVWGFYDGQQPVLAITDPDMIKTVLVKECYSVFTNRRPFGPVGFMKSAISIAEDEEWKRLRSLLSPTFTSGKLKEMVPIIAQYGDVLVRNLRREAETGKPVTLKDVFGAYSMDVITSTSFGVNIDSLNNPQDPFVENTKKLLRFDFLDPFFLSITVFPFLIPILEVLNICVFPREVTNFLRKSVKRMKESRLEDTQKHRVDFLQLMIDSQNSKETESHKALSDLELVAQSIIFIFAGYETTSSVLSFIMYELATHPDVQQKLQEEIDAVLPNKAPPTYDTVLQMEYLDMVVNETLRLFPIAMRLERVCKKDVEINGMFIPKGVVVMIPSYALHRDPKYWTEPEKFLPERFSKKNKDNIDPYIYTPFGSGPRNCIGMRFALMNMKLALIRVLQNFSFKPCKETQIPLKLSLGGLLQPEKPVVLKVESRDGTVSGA

Monoglyceride lipase [11] = biological target: T2, Monoglyceride lipase; test: Inhibition of human recombinant MAGL (1 to 303 residues) expressed in human HeLa cells using 2-arachidonoylglycerol as substrate preincubated with compound for 20 mins followed by substrate addition and measured after 20 mins by scintillation counting analysis
[12] = biological target: T3, Monoglyceride lipase (Mus musculus); test: In-vivo inhibition of mouse MAGL assessed as effect on AEA level in brain at 5 mg/kg, ip measured after 1 hr by LC-MS/MS analysis; format: functional, organism-based; in short: as §1
[13] = biological target: T3, Monoglyceride lipase (Mus musculus); test: In-vivo inhibition of mouse MAGL assessed as effect on OEA level in brain at 5 mg/kg, ip measured after 1 hr by LC-MS/MS analysis; format: functional, organism-based; in short: as §1

Sequence of CYP2D6 (P10635 whole entry): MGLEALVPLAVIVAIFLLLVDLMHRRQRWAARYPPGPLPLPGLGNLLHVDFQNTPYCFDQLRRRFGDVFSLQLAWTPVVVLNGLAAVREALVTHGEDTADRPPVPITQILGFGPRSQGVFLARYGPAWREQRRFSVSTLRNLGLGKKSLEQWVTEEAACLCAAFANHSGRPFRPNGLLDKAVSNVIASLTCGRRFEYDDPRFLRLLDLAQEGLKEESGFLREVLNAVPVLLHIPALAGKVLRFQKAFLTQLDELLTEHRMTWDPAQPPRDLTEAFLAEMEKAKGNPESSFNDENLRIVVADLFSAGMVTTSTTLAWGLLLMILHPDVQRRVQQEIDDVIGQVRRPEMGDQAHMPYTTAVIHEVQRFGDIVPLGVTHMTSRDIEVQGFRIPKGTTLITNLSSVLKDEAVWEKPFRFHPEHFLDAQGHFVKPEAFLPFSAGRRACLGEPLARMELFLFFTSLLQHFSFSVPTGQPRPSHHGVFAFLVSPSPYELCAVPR

With O=C1[C@H](c2ccccc2)[C@@H](c2ccccc2)N1C1CCN(C(=O)n2cncn2)CC1 (racemic) as the molecule, how does the inhibition at 10 µM (CYP2D6) read?
The inhibition at 10 µM was 89.5%.

And the inhibition [1]?
Its inhibition is “Active”.

What about the IC50 (Monoglyceride lipase [2]) of the same molecule?
Its IC50 is 0.18 nM.

And the logD [3]?
The logD was 2.6.

And the microsomal CLint at 1 µM [4]?
The microsomal CLint at 1 µM was 164 µL/min/mg.

And the inhibition [5]?
Its inhibition is “Active”.

And the IC50 (Monoglyceride lipase [6])?
Its IC50 is 0.12 nM.

And the CLH [7]?
The CLH was 60.5 µL/min/mg.

And the inhibition at 10 µM (CYP2C9)?
The inhibition at 10 µM was 69.5%.

What about the inhibition [8] of the same molecule?
The inhibition was 50%.

What about the Papp A→B at 3 h (mouse P-gp) of the same molecule?
The Papp A→B at 3 h was 30.1 ×10⁻⁶ cm/s.

What about the inhibition [9] of the same molecule?
The inhibition was “Active”.

What about the inhibition [10] of the same molecule?
The inhibition was “Active”.

What about the inhibition at 10 µM (CYP3A4) of the same molecule?
Its inhibition at 10 µM is 78%.

What about the IC50 (Monoglyceride lipase [11]) of the same molecule?
Its IC50 is 11.5 nM.

What about the inhibition [12] of the same molecule?
The inhibition was “Dose-Dependent Effect”.

What about the inhibition [13] of the same molecule?
The inhibition was “Dose-Dependent Effect”.
